Measured values pooled from the literature.
Each line is one published result; the experiments were not run side by side.
Target: Ephrin type-A receptor 1 (EPHA1, Homo sapiens, UniProt P21709)
Residues used in one study (P21709 26-976): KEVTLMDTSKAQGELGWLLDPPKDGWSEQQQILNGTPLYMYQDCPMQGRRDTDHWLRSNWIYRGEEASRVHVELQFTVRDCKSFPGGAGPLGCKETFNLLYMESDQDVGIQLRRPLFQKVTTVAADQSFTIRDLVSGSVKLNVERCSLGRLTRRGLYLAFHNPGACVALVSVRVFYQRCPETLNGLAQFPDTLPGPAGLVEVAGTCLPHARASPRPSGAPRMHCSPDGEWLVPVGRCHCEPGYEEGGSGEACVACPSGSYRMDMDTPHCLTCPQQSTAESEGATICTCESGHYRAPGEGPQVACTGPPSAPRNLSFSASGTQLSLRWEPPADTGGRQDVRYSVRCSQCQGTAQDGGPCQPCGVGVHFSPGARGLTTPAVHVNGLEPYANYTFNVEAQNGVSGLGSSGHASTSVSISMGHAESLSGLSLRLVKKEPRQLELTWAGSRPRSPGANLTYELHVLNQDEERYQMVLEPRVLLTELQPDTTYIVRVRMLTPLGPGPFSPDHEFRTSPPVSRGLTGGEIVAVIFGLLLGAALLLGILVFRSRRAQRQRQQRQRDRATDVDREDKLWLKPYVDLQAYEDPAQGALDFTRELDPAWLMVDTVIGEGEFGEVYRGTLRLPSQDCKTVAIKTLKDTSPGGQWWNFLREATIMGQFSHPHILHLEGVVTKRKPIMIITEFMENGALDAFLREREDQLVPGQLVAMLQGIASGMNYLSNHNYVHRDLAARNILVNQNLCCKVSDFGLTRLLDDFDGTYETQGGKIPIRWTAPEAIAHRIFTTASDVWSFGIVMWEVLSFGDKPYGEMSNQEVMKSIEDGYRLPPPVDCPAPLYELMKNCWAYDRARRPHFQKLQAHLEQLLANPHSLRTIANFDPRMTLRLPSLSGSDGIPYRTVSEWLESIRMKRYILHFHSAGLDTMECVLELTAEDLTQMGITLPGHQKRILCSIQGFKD

| Compound | effect on | action | technique | tested at | quantity | value |
| --- | --- | --- | --- | --- | --- | --- |
| CCN(CC)CCNC(=O)c1c(C)[nH]c(/C=C2\C(=O)Nc3ccc(F)cc32)c1C | enzyme activity | inhibitor |  | 0.3 µM | inhibition | 1% |
| Cc1sc(C(=O)NC2COC2)cc1-n1cc(NC(=O)Nc2c(F)cccc2Cl)cn1 | enzyme activity | inhibitor |  | 10 µM | remaining activity | 88.5% |
| F[C@@H]1CCN(c2nccc(-c3cnn4ncccc34)n2)C1 | binding |  |  | 1 µM | remaining binding | 79% |
| CCCS(=O)(=O)Nc1ccc(F)c(C(=O)c2c[nH]c3ncc(-c4ccc(Cl)cc4)cc23)c1F | enzyme activity | inhibitor |  | 1 µM | inhibition | < 10% |
| CNC(=O)c1cc(Oc2ccc(NC(=O)Nc3ccc(Cl)c(C(F)(F)F)c3)cc2)ccn1 | enzyme activity | inhibitor |  | 10 µM | inhibition | 94% |
| CC/C(=N\NC(=O)NCc1cccc(O)c1)c1ccc(O)c(C)c1O | enzyme activity | inhibitor |  | 0.1 µM | inhibition | -1.2% |
| COc1cccc2c(NCc3ccccc3)nc(-n3c(N)nc4ccccc43)nc12 | target engagement in cells | inhibitor | chemoproteomics | 20 mM | inhibition | -22.2% |
| Oc1cccc(-c2nc(N3CCOCC3)c3oc4ncccc4c3n2)c1 | cell-free assay |  |  | 0.5 µM | remaining signal | 87.8% |
| CC(C)(C)c1nc(-c2cccc(NS(=O)(=O)c3c(F)cccc3F)c2F)c(-c2ccnc(N)n2)s1 | enzyme activity | inhibitor | radiometric | 1 µM | remaining activity | 81% |
| COc1cc(Nc2c(C#N)cnc3cc(OCCCN4CCN(C)CC4)c(OC)cc23)c(Cl)cc1Cl | cell-free assay |  |  | 0.5 µM | remaining signal | 97.7% |
| CS(=O)(=O)N1CCCC(NC(=O)[C@H](CCC2CCCCC2)NC(=O)c2ccc(CNc3ncnc4c3nnn4-c3ccccc3)cc2)C1 (some centres unmarked) | cell-free assay |  | competition with immobilised ligand | 0.1 µM | remaining binding | 95% |
| COc1cc2ncnc(Nc3ccc(Oc4ccccc4)cc3C)c2cc1OC | enzyme activity | inhibitor |  | 1 µM | inhibition | 11% |
| Cc1ccc(Nc2nccc(N(C)c3ccc4c(C)n(C)nc4c3)n2)cc1S(N)(=O)=O | enzyme activity | inhibitor |  | 10 µM | inhibition | 85% |
| CCN(CC)c1ccc(C2=NNC(=O)CC2C)cc1[N+](=O)[O-] (centres unmarked) | enzyme activity | inhibitor |  | 10 µM | remaining activity | 112% |
| Nc1c(C(=O)NCc2ccc(C(=O)NCCCC3CCCCC3)cc2)cnn1-c1ccccc1 | cell-free assay |  | competition with immobilised ligand | 0.1 µM | remaining binding | 100% |
| COc1cc(-c2cc(-c3ccc(N4CCNCC4)cc3)cnc2C)cc(OC)c1OC | enzyme activity | inhibitor |  | 1 µM | inhibition | 16% |
| O=C(O)[C@@H]1[C@@H](Cn2nnc3ccccc3c2=O)CC[C@H]1C(=O)c1ccc(OCCC2CCOCC2)cc1 | cell-free assay |  | competition with immobilised ligand | 1 µM | remaining binding | 100% |
| CNC(=O)c1cc2c(Oc3ccc(NC(=O)C4(C(=O)Nc5ccc(F)cc5)CC4)cc3)ccnc2cc1OC | enzyme activity | inhibitor | radiometric | 1 µM | inhibition | 90% |
| CN(C)C(=O)Cn1cc(-c2nc(C3(c4ccc(-c5cnc(N)nc5)cc4)CC3)no2)cn1 | cell-free assay |  | competition with immobilised ligand | 1 µM | remaining binding | 100% |
| N#CCCc1ccc2c(c1)-c1[nH]c3ccc([N+](=O)[O-])cc3c1CC(=O)N2 | cell-free assay |  |  | 0.5 µM | remaining signal | 91.7% |
| O=C1CCc2cc(Nc3cc(OC4CCOCC4)c([N+](=O)[O-])cc3Cl)ccc2N1 | cell-free assay |  | competition with immobilised ligand | 1 µM | remaining binding | 81% |
| Cc1cnc(NC2CCOCC2)nc1-n1cnc(C(=O)NC(CN)c2cc(F)cc(Cl)c2)c1 (centres unmarked) | enzyme activity | inhibitor | radiometric | 1 µM | remaining activity | 99% |
| CO[C@@H](C)c1c(Nc2ccc([C@@H](N(C)C(=O)C3CCS(=O)(=O)CC3)C(F)(F)F)cc2)cnc2cc(Cl)nn12 | cell-free assay |  | competition with immobilised ligand | 1 µM | remaining binding | 97% |
| Nc1ncnc2occ(-c3ccc(NC(=O)Nc4cc(C(F)(F)F)ccc4F)cc3)c12 | cell-free assay |  |  | 20 µM | remaining signal | 0.5% |
| C[C@@H]1CN(c2cc(-c3nn(C)c4ccc(OC5(C)CC5)cc34)ncn2)C[C@H](C)O1 | cell-free assay |  | competition with immobilised ligand | 1 µM | remaining binding | 100% |
| c1ccc(CNc2nc(N3CCOc4ccccc43)nc3c2CCCC3)cc1 | target engagement in cells | inhibitor | chemoproteomics | 20 mM | inhibition | -26.1% |
